Key:
Type in all cases: functional
[1] = test system: Prevotella bivia; assay: Antibacterial activity against Prevotella bivia isolated from patient with diabetic foot infection after 44 to 48 hrs by agar dilution method
In short: (§1)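 CLSI M11-A7 agar dilution: serial twofold drug dilutions made on the test day and added to molten agar. Spots of 10^5 CFU were applied by replicator, with drug-free control plates inoculated before and after each set. Incubation was 44 to 48 h at 37°C in an anaerobic chamber. MIC was the lowest concentration giving no growth or a marked change in growth versus controls.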

[2] = test system: Anaerocolumna aminovalerica; assay: Antibacterial activity against Clostridium aminovalericum isolated from patient with diabetic foot infection after 44 to 48 hrs by agar dilution method; in short: as §1
[3] = test system: Clostridium cadaveris; assay: Antibacterial activity against Clostridium cadaveris isolated from patient with diabetic foot infection after 44 to 48 hrs by agar dilution method; in short: as §1
[4] = test system: Enterocloster clostridioformis; assay: Antibacterial activity against Clostridium clostridioforme isolated from patient with diabetic foot infection after 44 to 48 hrs by agar dilution method; in short: as §1
[5] = test system: [Clostridium] innocuum; assay: Antibacterial activity against Clostridium innocuum isolated from patient with diabetic foot infection after 44 to 48 hrs by agar dilution method; in short: as §1
[6] = test system: Cutibacterium acnes; assay: Antibacterial activity against Propionibacterium acnes isolated from patient with diabetic foot infection after 44 to 48 hrs by agar dilution method; in short: as §1
[7] = test system: Anaerococcus prevotii; assay: Antibacterial activity against Anaerococcus prevotii isolated from patient with diabetic foot infection after 44 to 48 hrs by agar dilution method; in short: as §1
[8] = test system: Peptoniphilus asaccharolyticus; assay: Antibacterial activity against Peptoniphilus asaccharolyticus isolated from patient with diabetic foot infection after 44 to 48 hrs by agar dilution method; in short: as §1
[9] = test system: Peptostreptococcus anaerobius; assay: Antibacterial activity against Peptostreptococcus anaerobius isolated from patient with diabetic foot infection after 44 to 48 hrs by agar dilution method; in short: as §1
[10] = test system: Parvimonas micra; assay: Antibacterial activity against Peptostreptococcus micros isolated from patient with diabetic foot infection after 44 to 48 hrs by agar dilution method; in short: as §1
[11] = test system: Bacteroides caccae; assay: Antibacterial activity against Bacteroides caccae isolated from patient with diabetic foot infection after 44 to 48 hrs by agar dilution method; in short: as §1
[12] = test system: Bacteroides ovatus; assay: Antibacterial activity against Bacteroides ovatus isolated from patient with diabetic foot infection after 44 to 48 hrs by agar dilution method; in short: as §1
[13] = test system: Bacteroides stercoris; assay: Antibacterial activity against Bacteroides stercoris isolated from patient with diabetic foot infection after 44 to 48 hrs by agar dilution method; in short: as §1
[14] = test system: Bacteroides fragilis; assay: Antibacterial activity against Bacteroides fragilis isolated from patient with diabetic foot infection assessed as percent resistant isolates after 44 to 48 hrs by agar dilution method
In short: (§2)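 Agar dilution per CLSI M11-A7. Twofold drug dilutions made on the test day and added to molten agar. Replicator-applied inoculum of 10^5 CFU/spot. Drug-free control plates inoculated before and after each drug set. Incubation at 37°C for 44 to 48 h, anaerobic chamber. MIC taken as the lowest concentration giving no growth or a marked change in growth versus controls.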

[15] = test system: Bacteroides caccae; assay: Antibacterial activity against Bacteroides caccae isolated from patient with diabetic foot infection assessed as percent resistant isolates after 44 to 48 hrs by agar dilution method; in short: as §2
[16] = test system: Bacteroides stercoris; assay: Antibacterial activity against Bacteroides stercoris isolated from patient with diabetic foot infection assessed as percent resistant isolates after 44 to 48 hrs by agar dilution method; in short: as §2
[17] = test system: Bacteroides thetaiotaomicron; assay: Antibacterial activity against Bacteroides thetaiotaomicron isolated from patient with diabetic foot infection assessed as percent resistant isolates after 44 to 48 hrs by agar dilution method; in short: as §2
[18] = test system: Phocaeicola vulgatus; assay: Antibacterial activity against Bacteroides vulgatus isolated from patient with diabetic foot infection after 44 to 48 hrs by agar dilution method; in short: as §1
[19] = test system: Parabacteroides distasonis; assay: Antibacterial activity against Parabacteroides distasonis isolated from patient with diabetic foot infection after 44 to 48 hrs by agar dilution method; in short: as §1
[20] = test system: Porphyromonas asaccharolytica; assay: Antibacterial activity against Porphyromonas asaccharolyticus isolated from patient with diabetic foot infection after 44 to 48 hrs by agar dilution method; in short: as §1
[21] = test system: Phocaeicola vulgatus; assay: Antibacterial activity against Bacteroides vulgatus isolated from patient with diabetic foot infection assessed as percent resistant isolates after 44 to 48 hrs by agar dilution method; in short: as §2
[22] = test system: Parabacteroides distasonis; assay: Antibacterial activity against Parabacteroides distasonis isolated from patient with diabetic foot infection assessed as percent resistant isolates after 44 to 48 hrs by agar dilution method; in short: as §2
[23] = test system: Parabacteroides merdae; assay: Antibacterial activity against Parabacteroides merdae isolated from patient with diabetic foot infection assessed as percent resistant isolates after 44 to 48 hrs by agar dilution method; in short: as §2
[24] = test system: Porphyromonas asaccharolytica; assay: Antibacterial activity against Porphyromonas asaccharolyticus isolated from patient with diabetic foot infection assessed as percent resistant isolates after 44 to 48 hrs by agar dilution method; in short: as §2
[25] = test system: Porphyromonas somerae; assay: Antibacterial activity against Porphyromonas somerae isolated from patient with diabetic foot infection assessed as percent resistant isolates after 44 to 48 hrs by agar dilution method; in short: as §2
[26] = test system: Prevotella bivia; assay: Antibacterial activity against Prevotella bivia isolated from patient with diabetic foot infection assessed as percent resistant isolates after 44 to 48 hrs by agar dilution method; in short: as §2
[27] = test system: Anaerocolumna aminovalerica; assay: Antibacterial activity against Clostridium aminovalericum isolated from patient with diabetic foot infection assessed as percent resistant isolates after 44 to 48 hrs by agar dilution method; in short: as §2
[28] = test system: Clostridium cadaveris; assay: Antibacterial activity against Clostridium cadaveris isolated from patient with diabetic foot infection assessed as percent resistant isolates after 44 to 48 hrs by agar dilution method; in short: as §2
[29] = test system: Enterocloster clostridioformis; assay: Antibacterial activity against Clostridium clostridioforme isolated from patient with diabetic foot infection assessed as percent resistant isolates after 44 to 48 hrs by agar dilution method; in short: as §2
[30] = test system: Cutibacterium acnes; assay: Antibacterial activity against Propionibacterium acnes isolated from patient with diabetic foot infection assessed as percent resistant isolates after 44 to 48 hrs by agar dilution method; in short: as §2
[31] = test system: Anaerococcus tetradius; assay: Antibacterial activity against Anaerococcus tetradius isolated from patient with diabetic foot infection assessed as percent resistant isolates after 44 to 48 hrs by agar dilution method; in short: as §2
[32] = test system: Finegoldia magna; assay: Antibacterial activity against Finegoldia magna isolated from patient with diabetic foot infection assessed as percent resistant isolates after 44 to 48 hrs by agar dilution method; in short: as §2
[33] = test system: Peptoniphilus asaccharolyticus; assay: Antibacterial activity against Peptoniphilus asaccharolyticus isolated from patient with diabetic foot infection assessed as percent resistant isolates after 44 to 48 hrs by agar dilution method; in short: as §2
[34] = test system: Peptostreptococcus anaerobius; assay: Antibacterial activity against Peptostreptococcus anaerobius isolated from patient with diabetic foot infection assessed as percent resistant isolates after 44 to 48 hrs by agar dilution method; in short: as §2
[35] = test system: Parvimonas micra; assay: Antibacterial activity against Peptostreptococcus micros isolated from patient with diabetic foot infection assessed as percent resistant isolates after 44 to 48 hrs by agar dilution method; in short: as §2
[36] = test system: Anaerococcus vaginalis; assay: Antibacterial activity against Anaerococcus vaginalis isolated from patient with diabetic foot infection after 44 to 48 hrs by agar dilution method; in short: as §1
[37] = test system: Anaerococcus vaginalis; assay: Antibacterial activity against Anaerococcus vaginalis isolated from patient with diabetic foot infection assessed as percent resistant isolates after 44 to 48 hrs by agar dilution method; in short: as §2

CCC[C@@H]1C[C@@H](C(=O)N[C@@H]([C@H]2O[C@H](SC)[C@H](O)[C@@H](O)[C@H]2O)[C@H](C)Cl)N(C)C1 [CLINDAMYCIN]
21%: Activity [26]
≤ 0.03 µg/mL: MIC50 [1] | MIC50 [6] | MIC50 [20]
25%: Activity [33]
23%: Activity [27] | Activity [28] | Activity [29]
64 µg/mL: MIC90 [7] | MIC90 [20] | MIC90 [36]
20%: Activity [15] | Activity [16] | Activity [17] | Activity [21] | Activity [22] | Activity [23]
2 µg/mL: MIC90 [6] | MIC50 [11] | MIC50 [12] | MIC50 [13] | MIC50 [18] | MIC50 [19]
0.125 µg/mL: MIC50 [7] | MIC50 [8] | MIC50 [9] | MIC50 [10] | MIC50 [36]
16 µg/mL: MIC90 [2] | MIC90 [3] | MIC90 [4] | MIC90 [5]
12%: Activity [24] | Activity [25]
10%: Activity [14]
0%: Activity [30] | Activity [32] | Activity [34] | Activity [35]
18%: Activity [31] | Activity [37]
> 64 µg/mL: MIC90 [1] | MIC90 [8] | MIC90 [11] | MIC90 [12] | MIC90 [13] | MIC90 [18] | MIC90 [19]
0.5 µg/mL: MIC50 [2] | MIC50 [3] | MIC50 [4] | MIC50 [5] | MIC90 [9] | MIC90 [10]

C[C@@H](O)[C@H]1C(=O)N2C(C(=O)O)=C(S[C@@H]3CN[C@H](CNS(N)(=O)=O)C3)[C@H](C)[C@H]12 [DORIPENEM]
1 µg/mL: MIC90 [2] | MIC90 [3] | MIC90 [4] | MIC90 [5] | MIC90 [11] | MIC90 [12] | MIC90 [13] | MIC90 [18] | MIC90 [19]
0%: Activity [14] | Activity [15] | Activity [16] | Activity [17] | Activity [21] | Activity [22] | Activity [23] | Activity [24] | Activity [25] | Activity [26] | Activity [27] | Activity [28] | Activity [29] | Activity [30] | Activity [31] | Activity [32] | Activity [33] | Activity [34] | Activity [35] | Activity [37]
0.25 µg/mL: MIC90 [9] | MIC90 [10] | MIC50 [11] | MIC50 [12] | MIC50 [13] | MIC50 [18] | MIC50 [19]
≤ 0.015 µg/mL: MIC50 [7] | MIC50 [8] | MIC50 [20] | MIC50 [36]
0.06 µg/mL: MIC50 [1] | MIC50 [2] | MIC50 [3] | MIC50 [4] | MIC50 [5] | MIC50 [6] | MIC90 [7] | MIC90 [8] | MIC50 [9] | MIC50 [10] | MIC90 [36]
0.03 µg/mL: MIC90 [20]
0.125 µg/mL: MIC90 [1] | MIC90 [6]

C[C@@H](O)[C@H]1C(=O)N2C(C(=O)O)=C(S[C@@H]3CN[C@H](C(=O)Nc4cccc(C(=O)O)c4)C3)[C@H](C)[C@H]12 [ERTAPENEM]
0.25 µg/mL: MIC50 [1] | MIC50 [2] | MIC50 [3] | MIC50 [4] | MIC50 [5] | MIC90 [6] | MIC90 [7] | MIC90 [8] | MIC50 [9] | MIC50 [10] | MIC90 [36]
0%: Activity [14] | Activity [15] | Activity [16] | Activity [17] | Activity [21] | Activity [22] | Activity [23] | Activity [24] | Activity [25] | Activity [26] | Activity [27] | Activity [28] | Activity [29] | Activity [30] | Activity [31] | Activity [32] | Activity [33] | Activity [34] | Activity [35] | Activity [37]
0.5 µg/mL: MIC90 [1] | MIC90 [9] | MIC90 [10]
1 µg/mL: MIC50 [11] | MIC50 [12] | MIC50 [13] | MIC50 [18] | MIC50 [19]
≤ 0.015 µg/mL: MIC50 [8] | MIC50 [20]
2 µg/mL: MIC90 [2] | MIC90 [3] | MIC90 [4] | MIC90 [5] | MIC90 [11] | MIC90 [12] | MIC90 [13] | MIC90 [18] | MIC90 [19]
0.06 µg/mL: MIC90 [20]
0.125 µg/mL: MIC50 [6] | MIC50 [7] | MIC50 [36]

C[C@@H](O)[C@H]1C(=O)N2C(C(=O)O)=C(SCCNC=N)C[C@H]12 [IMIPENEM ANHYDROUS]
0.25 µg/mL: MIC50 [2] | MIC50 [3] | MIC50 [4] | MIC50 [5]
0.03 µg/mL: MIC50 [1] | MIC90 [1] | MIC90 [7] | MIC90 [8] | MIC50 [9] | MIC50 [10] | MIC90 [36]
≤ 0.015 µg/mL: MIC50 [6] | MIC90 [6] | MIC50 [7] | MIC50 [8] | MIC90 [20] | MIC50 [36]
2 µg/mL: MIC90 [2] | MIC90 [3] | MIC90 [4] | MIC90 [5]
0.06 µg/mL: MIC90 [9] | MIC90 [10]
0.5 µg/mL: MIC50 [11] | MIC50 [12] | MIC50 [13] | MIC50 [18] | MIC50 [19]
0%: Activity [14] | Activity [15] | Activity [16] | Activity [17] | Activity [21] | Activity [22] | Activity [23] | Activity [24] | Activity [25] | Activity [26] | Activity [27] | Activity [28] | Activity [29] | Activity [30] | Activity [31] | Activity [32] | Activity [33] | Activity [34] | Activity [35] | Activity [37]
< 0.015 µg/mL: MIC50 [20]
1 µg/mL: MIC90 [11] | MIC90 [12] | MIC90 [13] | MIC90 [18] | MIC90 [19]

Source: ChEMBL document CHEMBL1153560, “In vitro activities of doripenem and six comparator drugs against 423 aerobic and anaerobic bacterial isolates from infected diabetic foot wounds” (2008)
